Measurements taken from the EternaBench riboswitch data.

Tested on: MS2 coat protein
Experiment: apparent Kd, MS2 coat protein; higher = weaker binding; RNA-MaP array; FMN 200 µM where present
How it was run: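 Stalled E. coli RNA polymerase transcribed each design on Illumina sequencing-chip clusters. The clusters were titrated with SNAP-549-labelled MS2 coat protein, starting at 0.7 or 1.5 nM and doubling up to 3 µM, first without ligand and then with constant ligand, in 100 mM Tris-HCl pH 7.5, 80 mM KCl, 4 mM MgCl2, BSA, DTT, yeast tRNA and Tween-20. Green signal was normalised to red-channel RNA signal and to the control-cluster median Fmax. The apparent Kd is the median of filtered binding-curve fits made for each cluster.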

[1] = designed as: OFF switch for flavin mononucleotide, no ligand
[2] = ligand present: flavin mononucleotide, designed as: OFF switch for flavin mononucleotide
[3] = designed as: ON switch for flavin mononucleotide, no ligand
[4] = ligand present: flavin mononucleotide, designed as: ON switch for flavin mononucleotide

“CUCAUGUCAGGAUAUCAGUAGUAAAAAAAUAAAAUUACUACUGAGAAGGGACAUGAGGAUCACCCAUGUCCGGG” was tested, and the “apparent Kd” value [1] was 20.4 nM and the “apparent Kd” value [2] was 18.4 nM.
“GUAGCAUACCGAGGAUAUUCGUCCGGAUUACGGACAUGAGGAUCACCCAUGUGGCGAAAGCCUUGGGAGAAGGCGGAAUGCUAC” was tested, and the “apparent Kd” value [3] was 732 nM and the “apparent Kd” value [4] was 247 nM.
With “AUCUAAGAAUUAAUUGUGACAGUGAGAAGGCUAUAGUAUGUGACCGACAUGAGGAUCACCCAUGUAGAGGAUAUCACUUGCUAC” the “apparent Kd” value [1] was 71.8 nM and the “apparent Kd” value [2] was 335 nM.
For “AAGAAGAACGCAGGAUAUCUCACCCAUGUAAGAAGAGAAGGGCGACAUGAGGAUCACCCAUGUCAACAUGAGGAUCACCCAUGU”, the “apparent Kd” value [1] was 59.6 nM and the “apparent Kd” value [2] was 88.9 nM.
In the case of “GCGUGGUUCUAGAAGGUGCUAGCGAUAAGCUAGCAAGGAUAUAGACAUGAGGAUCACCCAUGUCUAUGUGAAAUAGACACACGC”, the “apparent Kd” value [1] is reported as 4.75 nM and the “apparent Kd” value [2] is reported as 4.62 nM.
With “ACCUCACAUGAGGAUCACCCAUGUCAGGAUAUACAAACCGUGAUAAGACACGGUCGUAGUAGAAGGGACUAUGG” the “apparent Kd” value [1] was 69.5 nM and the “apparent Kd” value [2] was 24.9 nM.
In the case of “UCGUCCAUGUCAGGAUAUGGCGGUAAAGAAAGGCUAGAAGGGACAUGAGGAUCACCCAUGUGCUCUUACGUGCACGGGCUGCGC”, the “apparent Kd” value [1] is reported as 6.47 nM and the “apparent Kd” value [2] is reported as 8.18 nM.
With “CCGACCCAAGGAUAUUGUACUGCUGACAUGAGGAUCACCCAUGUAUGUUAACUCGGCCGACGAGAAGGUGGCGACA” the “apparent Kd” value [1] was 26.8 nM and the “apparent Kd” value [2] was 23.9 nM.
“CCUCCACAUGAGGAUCACCCAUGUCAGGAUAUCGUGUGCGCGUUUUCGGUCUUUCGCGCGAGAAGGGACGUCUG” was tested, and the “apparent Kd” value [1] was 26.9 nM and the “apparent Kd” value [2] was 30.1 nM.
“AAGAAGUGAGGAUAUGGCCGGGUCCCUGGGUUUGGACCCGGCCAGAAGGCACAUGAGGAUCACCCAUGUAAGAA” was tested, and the “apparent Kd” value [1] was 24 nM and the “apparent Kd” value [2] was 46.3 nM.
“UUGAAUUUAAACAUGAGGAUCACCCAUGUGUCAUAGUUGAUAUAGGAUAUGCUUAUACUUUGAAAGCAGAAGGAUGACGAUACU” was tested, and the “apparent Kd” value [3] was 26.3 nM and the “apparent Kd” value [4] was 11.9 nM.
“UGGUACUAGGGAGGAUAUGGGAAGAUACAUGAGGAUCACCCAUGUUUAAGAAUGCCGAGAGGCAACUAGAAGGCCCUUGUACCU” was tested, and the “apparent Kd” value [3] was 444 nM and the “apparent Kd” value [4] was 19.3 nM.
With “GUAGCAUACGGAGGAUAUCCAUACCGGAAACGGACAUGAGGAUCACCCAUGUGGCGAAAGCCUUGGGAGAAGGCCGUAUGCUAC” the “apparent Kd” value [3] was 4.63 nM and the “apparent Kd” value [4] was 3.67 nM.
In the case of “CUUUAGUGAGGAUAUGUGGCUUCGAUCGUGAGAUCGAGGCUACAGAAGGCACAUGAGGAUCACCCAUGUUUCUU”, the “apparent Kd” value [1] is reported as 17.2 nM and the “apparent Kd” value [2] is reported as 81 nM.
With “CGCUGUCACGCAGGAUAUGCAUUGGAUUACAAUGCAGAAGGGCGAUUACAUGAGGAUCACCCAUGUGUCGACAGUGAAGAAGAG” the “apparent Kd” value [4] was 43 nM.
“GCGUGACAUGAGGAUCACCCAUGUGAGGAUAUCUGGAUACUCUUUAUUUUAGAUAUCCAGAGAAGGCACAUGCU” was tested, and the “apparent Kd” value [1] was 217 nM and the “apparent Kd” value [2] was 151 nM.
In the case of “CGCCACUUAACAGCGGCGCGGUCGAGAAGGGUACAUGAGGAUCACCCAUGUCACGUUCCUCCUGUACAGGAUAUCGUACGGGUA”, the “apparent Kd” value [1] is reported as 65.6 nM and the “apparent Kd” value [2] is reported as 117 nM.
With “UUUUAACAUGAGGAUCACCCAUGUGAGGAUAUCGAAAUUUAUAUUAAUAUUUAUUUUUCGAGAAGGCACAUUUU” the “apparent Kd” value [1] was 164 nM and the “apparent Kd” value [2] was 159 nM.
“GCCUUAUCCGUCAGGAUAUACAUUUUUUUGUUGUUGUAGAAGGGACAUGAGGAUCACCCAUGUACAUUACAUUG” was tested, and the “apparent Kd” value [1] was 21.5 nM and the “apparent Kd” value [2] was 25.1 nM.
In the case of “AUAUUUGUUUAGAAGGACAUGAGGAUCACCCAUGUCGCUGGGCGCGGGAAACCGUGCGCGGCCAUGUAGGAUAUAGGGAGAUAU”, the “apparent Kd” value [1] is reported as 38.7 nM and the “apparent Kd” value [2] is reported as 24.3 nM.
With “UGAACUAUGUAGAAGGCCCACAUUAAUAUGUAGGGAGGAUAUACAUGAGGAUCACCCAUGUAAAGAGCAAGAGGAUUUAACAGA” the “apparent Kd” value [1] was 10.3 nM and the “apparent Kd” value [2] was 21.7 nM.
In the case of “CUAUGCGGAAUAGGAUAUUCGUUCAUGAGGAUAGAAGAAGGGUUACAUGAGGAUCACCCAUGUAUGCACAUGAGGAUCCCUUAG”, the “apparent Kd” value [1] is reported as 252 nM and the “apparent Kd” value [2] is reported as 228 nM.
With “UUUUAACAUGAGGAUCACCCAUGUGAGGAUAUCGAAAUUUAUAUUUAUAUUAAUAUAUCGAGAAGGCACAUUUU” the “apparent Kd” value [1] was 99 nM and the “apparent Kd” value [2] was 144 nM.
With “GGAUUUCCUGAGGAUAUUGCAUCACCCGAUUUAUAAGAAGGCAGAACAUGAGGAUCACCCAUGUGGGUCUCCGG” the “apparent Kd” value [1] was 18.9 nM and the “apparent Kd” value [2] was 23.1 nM.
“AACAGGUUCACAUGAGGAUCACCCAUGUUAGCCUAACGUAGGAGAAGGGCGGUAGCUGGGCUGACGUAGGAUAUCCUACUGUGA” was tested, and the “apparent Kd” value [3] was 10 nM and the “apparent Kd” value [4] was 5.79 nM.
With “GGAGCCGGUACUGAGGAUAUUCAUAUUAAAACAUGAGGAUCACCCAUGUAGGCCAGAAGGCCUUGGGAGAAGGCGGACCAGCUCG” the “apparent Kd” value [3] was 463 nM and the “apparent Kd” value [4] was 32.8 nM.
“AUUAUGCAGCAGGAUAUCGAUCCGCAGUAUGAUCGAGAAGGGCUGACAUGAGGAUCACCCAUGUGCGUCCUAGG” was tested, and the “apparent Kd” value [1] was 43.6 nM and the “apparent Kd” value [2] was 155 nM.
“GGUGCGUAUGUGAGGAUAUGCUGGUCCUUGGAUCAGCAGAAGGCACAUGAGGAUCACCCAUGUGGUGUCGUACA” was tested, and the “apparent Kd” value [1] was 347 nM and the “apparent Kd” value [2] was 40.1 nM.
